Screening results as filed in PubChem.
This is a sample that favours compounds with a hit; in the whole collection about 2.2% have one here.
APP 5'UTR act: activators of APP 5'UTR luciferase reporter, primary screen, SH-SY5Y cells; activation, % at 2 µM; SH-SY5Y APP 5'UTR luciferase reporter, luminescence; zero percent = DMSO vehicle wells; 1% of 190,000 active;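 active = activation above a set limit, based on mean plus 3 SD of controls, cut at about 140% in these data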
PPC-1+TRAIL kill: compounds killing PPC-1 cancer cells with TRAIL present, primary screen, TRAIL potentiator project, ATPLite luminescence, uHTS | 0.41% of 220,000 active | cell killing (% activity), % at 4 µM or 5 µM | PPC-1 cells + TRAIL, ATPLite viability luminescence;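 active = cell killing above 50% in the first pass at 4 µM, then a duplicate retest at 5 µM averaging 50% or more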;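 also: plate controls were cells with TRAIL plus DMSO for no effect and medium-only wells lacking cells for full effect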
C8 TRAIL sens: viability loss with TRAIL in NB7+C8 cells, primary screen, TRAIL sensitizer project, cell-based, ATPlite luminescence. 1% of 360,000 active. inhibition (viability loss, TRAIL sensitization), % at 10 µM. AID 624354, 2012;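 active = compounds causing at least 50% loss of cell viability in the single-dose screen, relative to plate controls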
FLuc stim CS: FLuc activators, initial screening, artefact control for FLuc-dependent activation tests, biochemical, ATPlite luminescence. 200,000 tested, under 10 active. ATPlite luciferase biochemical, 10 min; 0 = ATP-free wells, 1 = DMSO control. activation factor at 10 µM;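 active = luciferase activation factor, scaled between plate controls, of at least 2 with compound at 10 µM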
Target sequence (P08659 whole entry, looked up): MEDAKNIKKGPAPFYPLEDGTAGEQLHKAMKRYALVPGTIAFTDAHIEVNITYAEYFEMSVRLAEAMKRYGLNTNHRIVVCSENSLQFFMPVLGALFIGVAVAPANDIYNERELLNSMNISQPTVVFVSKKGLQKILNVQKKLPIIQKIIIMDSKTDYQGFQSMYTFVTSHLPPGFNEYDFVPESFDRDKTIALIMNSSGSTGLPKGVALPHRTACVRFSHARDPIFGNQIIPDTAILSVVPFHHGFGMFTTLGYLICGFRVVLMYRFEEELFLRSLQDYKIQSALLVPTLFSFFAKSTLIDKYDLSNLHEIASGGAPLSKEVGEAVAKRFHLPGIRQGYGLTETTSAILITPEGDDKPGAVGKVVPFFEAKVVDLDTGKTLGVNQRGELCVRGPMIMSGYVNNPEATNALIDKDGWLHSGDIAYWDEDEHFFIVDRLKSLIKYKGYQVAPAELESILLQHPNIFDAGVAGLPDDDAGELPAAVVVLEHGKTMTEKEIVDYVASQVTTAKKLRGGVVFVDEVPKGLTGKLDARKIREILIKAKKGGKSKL
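Assay system: Luciferase/luciferin reagent mix; Medium: PBS as buffer for the ATP substrate; Dosing: test compounds dosed from 2 mM stocks in 100% DMSO; Times: 10 min, room temperature; Signal: luminescence from luciferase reaction; Read-out: luciferase activation; Controls: No-ATP low control, compound-free enzyme-plus-ATP high control.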
FLuc inhib CS: firefly luciferase enzyme inhibitors, primary screen, artefact control for luciferase-based inhibitor screens, biochemical, luminescence, ATPLite | AID 1006, 2008 | inhibition, % at 10 µM | 1.5% of 200,000 active | Luciferin 4-monooxygenase (Photinus pyralis), P08659 | 10 min;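 active = inhibition above about 50% when tested at 10 µM, limit read from the data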
NF-kB expr up: activators of NF-kB expression in neurons, primary screen, cell-based, HTS; human neuronal cells, NF-kB reporter expression; stronger effect = higher value; 1.6% of 190,000 active; AID 1239, 2008; fold change at 12.5 µM; in the data active = fold change above about 3.3
* = called active by the depositor; · = not tested or not shown.

SMILES	APP 5'UTR act	PPC-1+TRAIL kill	C8 TRAIL sens	FLuc stim CS	FLuc inhib CS	NF-kB expr up
O=C(Nc1ncc(Cc2ccccc2)s1)C1CCCO1 (centres undefined)	121	21	5	0.6	42	4.1*
COC(=O)[C@@]12C[C@@H](CC(=O)NCc3ccc(C)o3)C(=O)N(Cc3cccc4ccccc34)C1=CCC(C)(C)C2	·	·	8	·	·	·
CCCCOCCCNC(=O)C[C@@H]1C[C@@]2(C(=O)OC)CCCCC=C2N(Cc2cccc3ccccc23)C1=O	·	·	10	·	·	·
C(=N\Nc1nc2ccccc2s1)/c1ccc2c(c1)OCO2	180*	10	37	0.5	50	3.8*
COc1ccc(S(=O)(=O)N2CCC[C@H]2C(=O)N2CCC[C@H]2C(=O)NCc2ccc(F)cc2F)cc1C	·	·	-1	·	·	·
O=S1(=O)CC(c2ccccc2)=NN=C(c2ccccc2)C1	·	·	75*	·	·	·
COc1ccccc1CN1CCNC(=O)C1CC(=O)N(C)C1CCOCC1 (centres undefined)	·	·	2	·	·	·
Cc1ccc(C(=O)OCn2ncc(Cl)c(Cl)c2=O)cc1	-92	25	94*	1	-2	0.12
C#Cc1ccc(NC(=O)C2(C)CCN2C(=O)Cc2ccc(C(C)C)cc2)cc1 (centres undefined)	·	·	52*	·	·	·
CCOC(=O)CSc1nc2cc3c(cc2cc1C#N)OCCO3	181*	·	10	1.1	-5	1.2
Cc1ccc(NC(=O)c2cc(C)on2)cc1	82	17	24	0.5	45	3.3*
CN(C)c1ccc(/C=C/c2ccc3c4ccccc4ccc3[n+]2-c2ccccc2)cc1	-83	68*	63*	0.3	65*	0.36
O=C(Nc1cccc(Cl)c1)c1nc[nH]c1C(=O)NCCCNC(=O)c1[nH]cnc1C(=O)Nc1cccc(Cl)c1	·	·	50*	·	·	·
CCN(CC)S(=O)(=O)c1ccc(NC(=O)Nc2cccc(C(F)(F)F)c2)cc1	7	2	69*	1.1	-8	0.46
CN1CC(c2ccccc2)C2(SC(=S)N(Cc3ccco3)C2=O)C12C(=O)Nc1ccccc12 (centres undefined)	-35	18	50*	1	-2	0.62
CC(C)OC(=O)CSc1nc2cc3c(cc2cc1C#N)OCO3	84	27	2	1.1	-9	1.4
CCC(=O)Nc1ccc(C(=O)Cn2ncc(Cl)c(Cl)c2=O)cc1	·	11	94*	·	·	·
O=C(N/N=C/c1ccc(OC(=O)c2ccccc2Br)cc1)c1ccccn1	·	·	21	·	·	·
C#CCOCCOCCOCCNc1nc(N2CCN(C(=O)CCCCCCCCCCNC(=O)[C@H](CCCCN)n3cc(CCO)nn3)CC2)nc(N2CCN(C(=O)CCCCCCCCCCNC(=O)[C@@H]([C@H](C)O)n3cc(C)nn3)CC2)n1	·	·	6	·	·	·
CCc1ccc(-c2cc(C(=O)N/N=C/c3c[nH]c4ccccc34)[nH]n2)cc1	208*	31	60*	0.5	46	0.63
Clc1ccc(-c2nc(-c3ccncc3)no2)c(Cl)c1	·	·	38	·	·	·
CC(C)C(=O)Nc1ccc(-c2nc3ccccc3c(=O)o2)cc1	6	31	48	0.1	90*	0.77
COc1cccc(-c2sc3ccc(OC)cc3c2-c2cnc(N3CCOCC3)nc2)c1	·	·	-4	·	·	·
O=C(Nc1ccc2nsnc2c1)NC1CCCCC1	92	16	17	0.5	50	3.8*
COC(=O)c1ccc(CCc2cc(O)c(Br)cc2O)cc1	·	·	49*	·	·	·
COCc1c(C(=O)Nc2nc(C)cs2)oc2ccccc12	12	0	-9	0.9	5	1.1
Cc1cc(C)nc(SCc2cn3ccccc3n2)n1	·	14	-6	·	·	·
O=C(Nc1nccs1)c1c(O)c2c([nH]c1=O)CCCC2	·	17	16	·	·	·
CSc1nc2ccc(NC(=O)c3ccccn3)cc2s1	·	·	82*	·	·	·
O=C(Nc1ccc(N2CCOCC2)cc1)c1csc(COCCO)n1	·	·	55*	·	·	·
